Source: PubChem BioAssay
CaV13 FRET inh: Disruptors of the CACNA1D IQ motif to Ca2+-dependent inactivation inhibitor domain association, primary screening, Förster resonance energy transfer in intact living …; inhibition, % at 12.3 µM; actives 0.098% (n = 340,000); HEK cells, CFP/YFP FRET ICDI-IQ, plate reader, 10 min; percent FRET-ratio fall versus neutral wells;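 active = mean replicate inhibition of at least 30% and at least 1% of replicates passing that level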;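 also: 0% = median of the neutral control wells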
Cneo AK release: Cryptococcus neoformans cell lysis inducers, primary screen, AK release luminescence, single concentration; lysis activity, % at 15 µM; actives 0.2% (n = 360,000); C. neoformans lysis, adenylate kinase release luminescence, 4 h; normalised: neutral wells 0, clomiphene wells 100;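 active = mean lysis activity across replicates of at least 80%, whatever share of replicates individually reach that level; inactive = mean lysis activity below 80%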
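Test system: log-phase Cryptococcus neoformans yeast cells; Quantity: yeast cell density of 5 × 10^6 cells/mL; Buffer or medium: YPD; Doses: single compound concentration per well; Timing: 4 h at 37 °C static, read 1 h later; Measured by: AK luminescence; Read-out basis: lysis from increased AK signal; Control set: Clomiphene as positive control.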
Ecoli rRNA inh: reduced GFP signal of wild-type E. coli, primary screen, bacterial rRNA inhibitor project, GFP/RFP fluorescence, OD600, single point. actives 1.6% (n = 350,000). GFP signal change (wild-type ribosome), % (concentration not given with the values). AID 720706, 2013. E. coli WT GFP vs humanized-ribosome RFP mutants, 24 h; active compounds read low; DMSO median 0, no signal -100;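 active = significant combined selectivity score with lowered wild-type GFP, culture density cut under 30%, mutant RFP and density less affected; inactive = any of these conditions unmet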
CFTR F508del cor: F508del CFTR correction, initial screen, CFBE line, single point. AID 720511, 2013. CFBE cells, YFP halide quenching; stimulated with forskolin plus potentiator P3; % fluorescence drop versus neutral controls. activity (quench increase), % at 7.58 µM. actives 0.36% (n = 350,000);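 active = mean added fluorescence quench of at least 8% versus neutral control, with both replicates also reaching 8%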;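 also: cells transiently co-express mutant CFTR-F508del with the halide-sensitive YFP; corrector assay measuring rescue of mutant channel to the surface after 24 h compound exposure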
* = called active by the depositor; . = no result shown; + = active, no number. A selection: hits, their analogues and other compounds. The true share with any hit is near 1.7%.

SMILES	CaV13 FRET inh	Cneo AK release	Ecoli rRNA inh	CFTR F508del cor
Cc1ccc(S(=O)(=O)Nc2ccc3c(c2)C(=O)N([C@H](C)CO)C[C@@H](C)[C@H](CN(C)Cc2ccc(Oc4ccccc4)cc2)O3)cc1	.	.	-3	5
O=[N+]([O-])c1ccccc1/C=N/Nc1nc(N2CCCC2)nc(N2CCCC2)n1	-7	0	-12*	-3
O=C(N/N=C/c1cccs1)c1cccc(NC(=O)c2ccccc2Cl)c1	-17	.	-14	9.5*
COc1ccc(CCn2c(O)cc3nn(-c4nc5ccccc5s4)c(=O)c-3c2C)cc1	-6	.	-18*	4
O=C(C[C@H]1CC[C@@H]2[C@H](COC[C@H](O)CN2Cc2ccc(Oc3ccccc3)cc2)O1)N1CCc2ccccc2C1	.	1	.	11*
COc1ccc(CN(C)C[C@@H]2OCCCC[C@@H](C)Oc3ccc(NS(=O)(=O)c4cccs4)cc3C(=O)N([C@@H](C)CO)C[C@H]2C)cc1	.	6	2	-2
C[C@H]1CCCCO[C@@H](CN(C)S(=O)(=O)c2ccc(Cl)cc2)[C@@H](C)CN([C@@H](C)CO)C(=O)c2cc(NC(=O)CCC(F)(F)F)ccc2O1	.	7	-2	0
C=CCn1c(SCC(=O)NNC(=S)Nc2ccccc2)nnc1-c1ccccc1	-4	0	-16*	-1
O=c1c(O)c(-c2cccs2)oc2ccc(Cl)cc12	-2	-3	16	53*
CC(=O)N(C)C[C@H]1Oc2cc(C3=CCCCC3)ccc2S(=O)(=O)N([C@@H](C)CO)C[C@H]1C	.	.	1	-3
Oc1ccc(N=Nc2n[nH]c(-c3ccc(Cl)cc3)n2)cc1	-7	-11	-18*	2
CCC(=O)N1C[C@@H](O)COC[C@H]2O[C@@H](CC(=O)NCc3ccccc3Cl)CC[C@@H]21	.	44	-2	0
Cc1ccc(-n2c(C)nc3ccsc3c2=O)cc1	-5	0	-36*	2
CCOC1=C2[C@@H](CN(S(=O)(=O)c3ccc(C)cc3)[C@H]2c2ccc(Cl)cc2)[C@H]2C(=O)N(c3ccccc3)C(=O)[C@H]2C1	-6	0	10	11*
CCCn1c(=S)[nH]c2sc3c(c2c1=O)CCCC3	-5	4	-1	-1
COc1cccc(C(=O)Nc2sc3c(c2C#N)CCN(C(C)=O)C3)c1	13	.	-5	14*
C=CCOc1ccc(CNc2ccc3[nH]c(=O)[nH]c3c2)cc1	5	.	-14*	0
O=C1c2ccccc2C(c2nnnn2Cc2ccccc2)N1Cc1ccc(F)cc1 (stereo not drawn)	-6	.	-13	-3
COc1cc(OC)c(CNS(=O)(=O)c2ccc(Br)cc2)c(OC)c1	.	6	.	0
COc1ccc(NS(=O)(=O)c2ccc(NC(=O)c3ccccc3Br)cc2)nn1	0	0	-26*	4
Cc1ccccc1NC(=S)N(Cc1ccccn1)Cc1ccccc1Cl	-7	.	-23*	4
Clc1cccc(Cl)c1/C=N/Nc1c(Cl)cncc1Cl	-4	.	-16*	-33
CCCN1C[C@H](C)[C@@H](OC)CN(C)C(=O)c2ccc(NC(=O)C3CC3)cc2OC[C@@H]1C	.	-2	1	3
O=C(NCc1nnnn1-c1ccc(Cl)cc1)C1CC(=O)N(c2ccc(F)cc2)C1 (stereo not drawn)	36*	0	2	0
CCn1c(=S)sc2c(=O)n(CC(=O)Nc3ccccc3)c(C)nc21	-2	6	3	1
SMILES	CaV13 FRET inh	Cneo AK release	Ecoli rRNA inh	CFTR F508del cor
C[C@H](CO)N1C[C@H](C)[C@H](CN(C)C(=O)NC2CCCCC2)Oc2c(NC(=O)CCCCCC(=O)Nc3ccccc3N)cccc2C1=O	.	.	1	.
COc1ccc(CN(C)C[C@H]2Oc3c(NS(=O)(=O)c4ccc(C)cc4)cccc3C(=O)N([C@@H](C)CO)C[C@H]2C)cc1	.	.	-4	0
COc1ccc(Cn2c(O)c(C=Nc3ccccc3C(=O)O)c3ccccc3c2=O)cc1	-2	4	-13	-3
Cc1cc(C)n(CCC(=O)N/N=C/c2ccc(Br)c([N+](=O)[O-])c2)n1	-1	1	-15*	-1
COc1ccc(NC(=O)N(C)C[C@H]2OCCCC[C@@H](C)Oc3ccc(NS(=O)(=O)c4cn(C)cn4)cc3C(=O)N([C@H](C)CO)C[C@@H]2C)cc1	.	-1	0	-2
C[C@@H]1CN([C@@H](C)CO)C(=O)Cc2cc(NS(=O)(=O)c3ccc(Cl)cc3)ccc2O[C@@H]1CN(C)S(=O)(=O)c1cn(C)cn1	.	-1	3	-2
Cc1nc2sc(C(c3ccco3)N3CCN(c4ccccc4)CC3)c(O)n2n1 (stereo not drawn)	-6	0	12	-2
O=C(C[C@@H]1C[C@@H]2c3cc(NC(=O)Cc4ccncc4)ccc3O[C@@H]2[C@@H](CO)O1)NCc1cccnc1	.	-5	4	2
O=C(CN1C(=O)CCC1=O)c1ccc(-c2ccccc2)cc1	-3	.	.	.
COc1cc(C(=O)N2CCc3ccccc32)ccc1OCc1c(C)noc1C	-2	6	-5	-1
COc1ccccc1OCc1ccc(C(=O)N(C)c2ccccc2)o1	39*	-3	-16	0
COCCn1c(-c2ccc(Cl)cc2)cnc1SCC(=O)NCCc1ccc(OC)c(OC)c1	-5	.	-22*	0
CCCC1c2ccsc2CCN1C(=S)NC (stereo not drawn)	-20	.	-36*	-1
C[C@H]1CN([C@@H](C)CO)C(=O)c2cc(-c3cccc(C#N)c3)cnc2O[C@@H]1CN(C)C(=O)c1ccccn1	.	2	2	0
CCN(C(=O)COC(=O)c1cccc2ccccc12)c1c(N)n(Cc2ccccc2)c(=O)[nH]c1=O	-6	0	3	18*
Cc1noc(NS(=O)(=O)c2ccc(NC(=O)c3ccc(OC(C)C)cc3)cc2)c1C	4	.	-31*	0
O=C(O)c1ccc(CSc2nnc(-c3ccco3)n2-c2ccccc2)cc1	9	.	-34*	-3
CO[C@@H](C(=O)N(C)C[C@H]1OCc2ccccc2-c2ccccc2C(=O)N([C@@H](C)CO)C[C@@H]1C)c1ccccc1	.	-5	0	1
C[C@@H]1CN([C@H](C)CO)C(=O)c2cc(-c3ccc(C#N)cc3)cnc2O[C@@H]1CN(C)C(=O)Nc1ccc(F)cc1	.	83*	-1	1
COc1ccc(CN2CCN(C(=O)c3cc(-c4cccnc4)nc4ccc(Cl)cc34)CC2)c(OC)c1OC	-7	-1	-23*	2
CSc1cccc(NC(=O)c2ccc(CN3CCc4ccccc4C3)cc2)c1	-5	-1	-23*	-1
C[C@H]1CN([C@@H](C)CO)C(=O)c2cccc(NC(=O)c3cnccn3)c2O[C@H]1CN(C)S(=O)(=O)c1ccc(Cl)cc1	.	.	-7	-3
